Test results reported in ChEMBL document CHEMBL1649446, “Comparative antipneumococcal activities of sulopenem and other drugs” (2009).
In brackets after ≈: the same amount, converted by molar mass.

Tests used:
Type in all cases: functional
Streptococcus pneumoniae [1] = experiment: Antimicrobial activity against Streptococcus pneumoniae isolate 3458 by agar dilution method
Streptococcus pneumoniae [2] = experiment: Antimicrobial activity against Streptococcus pneumoniae isolate 24 by agar dilution method
Streptococcus pneumoniae [3] = experiment: Antimicrobial activity against Streptococcus pneumoniae isolate 3374 by agar dilution method
How it was run: (§1)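 Agar dilution MIC on Mueller-Hinton agar with 5% sheep blood, inocula 10^4 CFU/spot; amoxicillin-clavulanate combined 1:2; S. pneumoniae ATCC 49619 quality control each run.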

Streptococcus pneumoniae [4] = experiment: Antimicrobial activity against Streptococcus pneumoniae isolate 2688 by agar dilution method; how it was run: as §1
Streptococcus pneumoniae [5] = experiment: Antimicrobial activity against Streptococcus pneumoniae isolate 1424 by agar dilution method; how it was run: as §1
Streptococcus pneumoniae [6] = experiment: Antimicrobial activity against Streptococcus pneumoniae isolate 33 by agar dilution method; how it was run: as §1
Streptococcus pneumoniae [7] = experiment: Antimicrobial activity against Streptococcus pneumoniae 10 by time-kill analysis
How it was run: (§2)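 Time-kill in cation-adjusted Mueller-Hinton broth with 5% lysed horse blood; inocula 5 × 105 to 5 × 10^6 CFU/ml; drugs at MIC, 2× and 4× MIC; 35°C shaking water bath; viable counts at 0, 3, 6, 12, 24 h. Bactericidal = ≥3 log10 CFU/ml (99.9%) drop from original inoculum; 90%/99%/99.9% killing scored per strain.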

Streptococcus pneumoniae [8] = experiment: Antimicrobial activity against Streptococcus pneumoniae isolate 37 by agar dilution method; how it was run: as §1
Streptococcus pneumoniae [9] = experiment: Antimicrobial activity against Streptococcus pneumoniae 3 by time-kill analysis in presence of beta-lactamase inhibitor clavulanic acid
Streptococcus pneumoniae [10] = experiment: Antimicrobial activity against Streptococcus pneumoniae 7 by time-kill analysis; how it was run: as §2
Streptococcus pneumoniae [11] = experiment: Antimicrobial activity against Streptococcus pneumoniae isolate 2617 by agar dilution method; how it was run: as §1
Streptococcus pneumoniae [12] = experiment: Antimicrobial activity against Streptococcus pneumoniae isolate 1055 by agar dilution method
Streptococcus pneumoniae [13] = experiment: Antimicrobial activity against Streptococcus pneumoniae isolate 3791 by agar dilution method; how it was run: as §1
Streptococcus pneumoniae [14] = experiment: Antimicrobial activity against Streptococcus pneumoniae 8 by time-kill analysis; how it was run: as §2
Streptococcus pneumoniae [15] = experiment: Antimicrobial activity against Streptococcus pneumoniae isolate 1146 by agar dilution method; how it was run: as §1
Streptococcus pneumoniae [16] = experiment: Antimicrobial activity against Streptococcus pneumoniae 10 by time-kill analysis in presence of beta-lactamase inhibitor clavulanic acid
Streptococcus pneumoniae [17] = experiment: Antimicrobial activity against Streptococcus pneumoniae isolate 3681 by agar dilution method; how it was run: as §1
Streptococcus pneumoniae [18] = experiment: Antimicrobial activity against Streptococcus pneumoniae 9 by time-kill analysis
How it was run: as §2, with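 “12 and” for “12,”, “if” for “=”, “reduction” for “drop”, “90% and 99%” for “90%/99%/99.9%”, “also scored.” for “scored per strain.”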

Streptococcus pneumoniae [19] = experiment: Antimicrobial activity against Streptococcus pneumoniae 8 by time-kill analysis in presence of beta-lactamase inhibitor clavulanic acid
Streptococcus pneumoniae [20] = experiment: Antimicrobial activity against Streptococcus pneumoniae 3 by time-kill analysis; how it was run: as §2
Streptococcus pneumoniae [21] = experiment: Antimicrobial activity against Streptococcus pneumoniae isolate 1397 by agar dilution method; how it was run: as §1
Streptococcus pneumoniae [22] = experiment: Antimicrobial activity against Streptococcus pneumoniae isolate 3263 by agar dilution method
Streptococcus pneumoniae [23] = experiment: Antimicrobial activity against Streptococcus pneumoniae isolate 2686 by agar dilution method; how it was run: as §1
Streptococcus pneumoniae [24] = experiment: Antimicrobial activity against Streptococcus pneumoniae isolate 1384 by agar dilution method; how it was run: as §1
Streptococcus pneumoniae [25] = experiment: Antimicrobial activity against Streptococcus pneumoniae isolate 2880 by agar dilution method; how it was run: as §1
Streptococcus pneumoniae [26] = experiment: Antimicrobial activity against Streptococcus pneumoniae isolate 4747 by agar dilution method; how it was run: as §1
Streptococcus pneumoniae [27] = experiment: Antimicrobial activity against Streptococcus pneumoniae isolate 1394 by agar dilution method
Streptococcus pneumoniae [28] = experiment: Antimicrobial activity against Streptococcus pneumoniae 2 by time-kill analysis; how it was run: as §2
Streptococcus pneumoniae [29] = experiment: Antimicrobial activity against Streptococcus pneumoniae isolate 3346 by agar dilution method
Streptococcus pneumoniae [30] = experiment: Antimicrobial activity against Streptococcus pneumoniae 19A by agar dilution method; how it was run: as §1
Streptococcus pneumoniae [31] = experiment: Antimicrobial activity against Streptococcus pneumoniae 1 by time-kill analysis in presence of beta-lactamase inhibitor clavulanic acid
Streptococcus pneumoniae [32] = experiment: Antimicrobial activity against penicillin-susceptible Streptococcus pneumoniae by agar dilution method in presence of beta-lactamase inhibitor clavulanic acid
Streptococcus pneumoniae [33] = experiment: Antimicrobial activity against Streptococcus pneumoniae 5 by time-kill analysis
How it was run: as §2, with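 “12 and” for “12,”, “if” for “=”, “reduction” for “drop”, “90% and 99%” for “90%/99%/99.9%”, “also scored.” for “scored per strain.”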

Streptococcus pneumoniae [34] = experiment: Antimicrobial activity against Streptococcus pneumoniae isolate 4755 by agar dilution method; how it was run: as §1
Streptococcus pneumoniae [35] = experiment: Antimicrobial activity against Streptococcus pneumoniae 1 by time-kill analysis
How it was run: as §2, with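 “12 and” for “12,”, “if” for “=”, “reduction” for “drop”, “90% and 99%” for “90%/99%/99.9%”, “also scored.” for “scored per strain.”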

Streptococcus pneumoniae [36] = experiment: Antimicrobial activity against Streptococcus pneumoniae isolate 3260 by agar dilution method
Streptococcus pneumoniae [37] = experiment: Antimicrobial activity against Streptococcus pneumoniae isolate 3455 by agar dilution method
Streptococcus pneumoniae [38] = experiment: Antimicrobial activity against Streptococcus pneumoniae 19A by agar dilution method in presence of beta-lactamase inhibitor clavulanic acid
How it was run: (§3)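 Agar dilution MIC on Mueller-Hinton agar with 5% sheep blood at 10^4 CFU/spot. Clavulanate combined with amoxicillin 1:2. Control S. pneumoniae ATCC 49619 included in each run. Penicillin categories: intermediate 0.125–1.0 μg/ml, resistant 2.0–16.0 μg/ml. MIC50/MIC90 taken across strain sets, including 45 drug-resistant serotype 19A isolates.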

Streptococcus pneumoniae [39] = experiment: Antimicrobial activity against penicillin-resistant Streptococcus pneumoniae by agar dilution method in presence of beta-lactamase inhibitor clavulanic acid; how it was run: as §3
Streptococcus pneumoniae [40] = experiment: Antimicrobial activity against penicillin-intermediate Streptococcus pneumoniae by agar dilution method in presence of beta-lactamase inhibitor clavulanic acid; how it was run: as §3
Streptococcus pneumoniae [41] = experiment: Antimicrobial activity against penicillin-resistant Streptococcus pneumoniae by agar dilution method; how it was run: as §1
Streptococcus pneumoniae [42] = experiment: Antimicrobial activity against Streptococcus pneumoniae 4 by time-kill analysis; how it was run: as §2
Streptococcus pneumoniae [43] = experiment: Antimicrobial activity against Streptococcus pneumoniae isolate 1564 by agar dilution method
Streptococcus pneumoniae [44] = experiment: Antimicrobial activity against Streptococcus pneumoniae isolate 1147 by agar dilution method; how it was run: as §1
Streptococcus pneumoniae [45] = experiment: Antimicrobial activity against Streptococcus pneumoniae 7 by time-kill analysis in presence of beta-lactamase inhibitor clavulanic acid
Streptococcus pneumoniae [46] = experiment: Antimicrobial activity against Streptococcus pneumoniae isolate 3275 by agar dilution method; how it was run: as §1
Streptococcus pneumoniae [47] = experiment: Antimicrobial activity against Streptococcus pneumoniae isolate 3587 by agar dilution method
Streptococcus pneumoniae [48] = experiment: Antimicrobial activity against Streptococcus pneumoniae 9 by time-kill analysis in presence of beta-lactamase inhibitor clavulanic acid
Streptococcus pneumoniae [49] = experiment: Antimicrobial activity against Streptococcus pneumoniae 11 by time-kill analysis; how it was run: as §2
Streptococcus pneumoniae [50] = experiment: Antimicrobial activity against Streptococcus pneumoniae 6 by time-kill analysis; how it was run: as §2
Streptococcus pneumoniae [51] = experiment: Antimicrobial activity against Streptococcus pneumoniae 12 by time-kill analysis in presence of beta-lactamase inhibitor clavulanic acid
Streptococcus pneumoniae [52] = experiment: Antimicrobial activity against Streptococcus pneumoniae 12 by time-kill analysis; how it was run: as §2
Streptococcus pneumoniae [53] = experiment: Antimicrobial activity against Streptococcus pneumoniae isolate 2874 by agar dilution method; how it was run: as §1
Streptococcus pneumoniae [54] = experiment: Antimicrobial activity against penicillin-susceptible Streptococcus pneumoniae by agar dilution method
Streptococcus pneumoniae [55] = experiment: Antimicrobial activity against Streptococcus pneumoniae 5 by time-kill analysis in presence of beta-lactamase inhibitor clavulanic acid
Streptococcus pneumoniae [56] = experiment: Antimicrobial activity against Streptococcus pneumoniae isolate 3282 by agar dilution method
Streptococcus pneumoniae [57] = experiment: Antimicrobial activity against Streptococcus pneumoniae isolate 3481 by agar dilution method; how it was run: as §1
Streptococcus pneumoniae [58] = experiment: Antimicrobial activity against Streptococcus pneumoniae isolate 3412 by agar dilution method; how it was run: as §1
Streptococcus pneumoniae [59] = experiment: Antimicrobial activity against Streptococcus pneumoniae 4 by time-kill analysis in presence of beta-lactamase inhibitor clavulanic acid
Streptococcus pneumoniae [60] = experiment: Antimicrobial activity against Streptococcus pneumoniae 6 by time-kill analysis in presence of beta-lactamase inhibitor clavulanic acid
Streptococcus pneumoniae [61] = experiment: Antimicrobial activity against Streptococcus pneumoniae 2 by time-kill analysis in presence of beta-lactamase inhibitor clavulanic acid
Streptococcus pneumoniae [62] = experiment: Antimicrobial activity against Streptococcus pneumoniae 11 by time-kill analysis in presence of beta-lactamase inhibitor clavulanic acid
Streptococcus pneumoniae [63] = experiment: Antimicrobial activity against penicillin-intermediate Streptococcus pneumoniae by agar dilution method

CC1(C)S[C@@H]2[C@H](NC(=O)[C@H](N)c3ccc(O)cc3)C(=O)N2[C@H]1C(=O)O [AMOXICILLIN]
MIC (Streptococcus pneumoniae [1]): 8 µg/mL (≈ 21.9 µM)
MIC (Streptococcus pneumoniae [2]): 2 µg/mL (≈ 5.47 µM)
MIC (Streptococcus pneumoniae [3]): 1 µg/mL (≈ 2.74 µM)
MIC (Streptococcus pneumoniae [4]): 16 µg/mL (≈ 43.8 µM)
MIC (Streptococcus pneumoniae [5]): 8 µg/mL (≈ 21.9 µM)
MIC (Streptococcus pneumoniae [6]): 2 µg/mL (≈ 5.47 µM)
MIC (Streptococcus pneumoniae [7]): 0.06 µg/mL (≈ 0.164 µM)
MIC (Streptococcus pneumoniae [8]): 2 µg/mL (≈ 5.47 µM)
MIC (Streptococcus pneumoniae [9]): 0.5 µg/mL
MIC (Streptococcus pneumoniae [10]): 2 µg/mL (≈ 5.47 µM)
MIC (Streptococcus pneumoniae [11]): 1 µg/mL (≈ 2.74 µM)
MIC (Streptococcus pneumoniae [12]): 4 µg/mL (≈ 10.9 µM)
MIC (Streptococcus pneumoniae [13]): 2 µg/mL (≈ 5.47 µM)
MIC (Streptococcus pneumoniae [14]): 2 µg/mL (≈ 5.47 µM)
MIC (Streptococcus pneumoniae [15]): 4 µg/mL (≈ 10.9 µM)
MIC (Streptococcus pneumoniae [16]): 0.06 µg/mL
MIC (Streptococcus pneumoniae [17]): 2 µg/mL (≈ 5.47 µM)
MIC (Streptococcus pneumoniae [18]): 0.25 µg/mL (≈ 0.684 µM)
MIC (Streptococcus pneumoniae [19]): 2 µg/mL
MIC (Streptococcus pneumoniae [20]): 0.5 µg/mL (≈ 1.37 µM)
MIC (Streptococcus pneumoniae [21]): 4 µg/mL (≈ 10.9 µM)
MIC (Streptococcus pneumoniae [22]): 2 µg/mL (≈ 5.47 µM)
MIC (Streptococcus pneumoniae [23]): 8 µg/mL (≈ 21.9 µM)
MIC (Streptococcus pneumoniae [24]): 4 µg/mL (≈ 10.9 µM)
MIC (Streptococcus pneumoniae [25]): 0.125 µg/mL (≈ 0.342 µM)
MIC (Streptococcus pneumoniae [26]): 8 µg/mL (≈ 21.9 µM)
MIC (Streptococcus pneumoniae [27]): 8 µg/mL (≈ 21.9 µM)
MIC (Streptococcus pneumoniae [28]): 0.03 µg/mL (≈ 0.0821 µM)
MIC (Streptococcus pneumoniae [29]): 8 µg/mL (≈ 21.9 µM)
MIC50 (Streptococcus pneumoniae [30]): 8 µg/mL (≈ 21.9 µM)
MIC90 (Streptococcus pneumoniae [30]): 8 µg/mL (≈ 21.9 µM)
MIC (Streptococcus pneumoniae [31]): 0.03 µg/mL
MIC50 (Streptococcus pneumoniae [32]): 0.03 µg/mL
MIC90 (Streptococcus pneumoniae [32]): 0.03 µg/mL
MIC (Streptococcus pneumoniae [33]): 8 µg/mL (≈ 21.9 µM)
MIC (Streptococcus pneumoniae [34]): 4 µg/mL (≈ 10.9 µM)
MIC (Streptococcus pneumoniae [35]): 0.03 µg/mL (≈ 0.0821 µM)
MIC (Streptococcus pneumoniae [36]): 8 µg/mL (≈ 21.9 µM)
MIC (Streptococcus pneumoniae [37]): 8 µg/mL (≈ 21.9 µM)
MIC50 (Streptococcus pneumoniae [38]): 8 µg/mL
MIC90 (Streptococcus pneumoniae [38]): 8 µg/mL
MIC50 (Streptococcus pneumoniae [39]): 2 µg/mL
MIC90 (Streptococcus pneumoniae [39]): 4 µg/mL
MIC50 (Streptococcus pneumoniae [40]): 0.25 µg/mL
MIC90 (Streptococcus pneumoniae [40]): 1 µg/mL
MIC50 (Streptococcus pneumoniae [41]): 2 µg/mL (≈ 5.47 µM)
MIC90 (Streptococcus pneumoniae [41]): 8 µg/mL (≈ 21.9 µM)
MIC (Streptococcus pneumoniae [42]): 2 µg/mL (≈ 5.47 µM)
MIC (Streptococcus pneumoniae [43]): 4 µg/mL (≈ 10.9 µM)
MIC (Streptococcus pneumoniae [44]): 4 µg/mL (≈ 10.9 µM)
MIC (Streptococcus pneumoniae [45]): 2 µg/mL
MIC (Streptococcus pneumoniae [46]): 1 µg/mL (≈ 2.74 µM)
MIC (Streptococcus pneumoniae [47]): 1 µg/mL (≈ 2.74 µM)
MIC (Streptococcus pneumoniae [48]): 0.25 µg/mL
MIC (Streptococcus pneumoniae [49]): 2 µg/mL (≈ 5.47 µM)
MIC (Streptococcus pneumoniae [50]): 0.25 µg/mL (≈ 0.684 µM)
MIC (Streptococcus pneumoniae [51]): 1 µg/mL
MIC (Streptococcus pneumoniae [52]): 1 µg/mL (≈ 2.74 µM)
MIC (Streptococcus pneumoniae [53]): 0.5 µg/mL (≈ 1.37 µM)
MIC50 (Streptococcus pneumoniae [54]): 0.03 µg/mL (≈ 0.0821 µM)
MIC90 (Streptococcus pneumoniae [54]): 0.03 µg/mL (≈ 0.0821 µM)
MIC (Streptococcus pneumoniae [55]): 8 µg/mL
MIC (Streptococcus pneumoniae [56]): 4 µg/mL (≈ 10.9 µM)
MIC (Streptococcus pneumoniae [57]): 8 µg/mL (≈ 21.9 µM)
MIC (Streptococcus pneumoniae [58]): 4 µg/mL (≈ 10.9 µM)
MIC (Streptococcus pneumoniae [59]): 2 µg/mL
MIC (Streptococcus pneumoniae [60]): 0.25 µg/mL
MIC (Streptococcus pneumoniae [61]): 0.03 µg/mL
MIC (Streptococcus pneumoniae [62]): 2 µg/mL
MIC50 (Streptococcus pneumoniae [63]): 0.25 µg/mL (≈ 0.684 µM)
MIC90 (Streptococcus pneumoniae [63]): 1 µg/mL (≈ 2.74 µM)
